Assay results as given in ChEMBL document CHEMBL4689842, “EUbOPEN Chemogenomics Library wave 1” (2021).

Test system: Fibroblast
Test: Multiplex assay against human fibroblast
Type: toxicity, cell-based
How it was run: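 Imaging took place on a CQ1 microscope at 37°C and 5% CO2 once compound had been added to live cells stained at seeding with Hoechst33342, BioTracker Green Microtubule Cytoskeleton Dye, MitoTracker Red and Annexin V Alexa Fluor 680. CellPathfinder machine-learning gating classed cells as Hoechst high-intensity objects or normal cells, classed normal cells as having healthy, pyknosed or fragmented nuclei, and classed pyknosed cells as mitotic or apoptotic. Tubulin, mitochondrial-mass and membrane-permeability phenotypes are per cents of the healthy-nucleus cells.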

[1] = 12 h, 1 µM, compound concentration 1 uM, replicate 1
[2] = 12 h, 1 µM, compound concentration 1 uM, replicate 2
[3] = 12 h, 10 µM, compound concentration 10 uM, replicate 1
[4] = 12 h, 10 µM, compound concentration 10 uM, replicate 2
[5] = 24 h, 1 µM, compound concentration 1 uM, replicate 1
[6] = 24 h, 1 µM, compound concentration 1 uM, replicate 2
[7] = 24 h, 10 µM, compound concentration 10 uM, replicate 1
[8] = 24 h, 10 µM, compound concentration 10 uM, replicate 2
[9] = 48 h, 1 µM, compound concentration 1 uM, replicate 1
[10] = 48 h, 1 µM, compound concentration 1 uM, replicate 2
[11] = 48 h, 10 µM, compound concentration 10 uM, replicate 1
[12] = 48 h, 10 µM, compound concentration 10 uM, replicate 2

CN1CCN(Cc2ccc(Nc3ncc(Cl)c(Nc4ccccc4S(=O)(=O)N(C)C)n3)cc2)CC1 [DUBERMATINIB]
Population Apoptotic (%) [1]: 54% | Population Fragmented Nuclei (%) [1]: 27% | Population Healthy Nuclei (%) [1]: 50% | Population Hoechst High Intensity Objects (%) [1]: 12% | Population Membrane Permeable-Phenotype (%) [1]: 41% | Population Mitochondria Different-Phenotype (%) [1]: 3% | Population Mitotic Cells (%) [1]: 45% | Population Normal (%) [1]: 87% | Population Pyknosed Nuclei (%) [1]: 21% | Population Tubulin-Different-Phenotype (%) [1]: 41% | Total Cell Count [1]: 126 | Population Apoptotic (%) [2]: 100% | Population Fragmented Nuclei (%) [2]: 13% | Population Healthy Nuclei (%) [2]: 83% | Population Hoechst High Intensity Objects (%) [2]: 10% | Population Membrane Permeable-Phenotype (%) [2]: 4% | Population Mitochondria Different-Phenotype (%) [2]: 16% | Population Mitotic Cells (%) [2]: 0% | Population Normal (%) [2]: 89% | Population Pyknosed Nuclei (%) [2]: 2% | Population Tubulin-Different-Phenotype (%) [2]: 11% | Total Cell Count [2]: 65 | Population Apoptotic (%) [3]: 72% | Population Fragmented Nuclei (%) [3]: 18% | Population Healthy Nuclei (%) [3]: 57% | Population Hoechst High Intensity Objects (%) [3]: 14% | Population Membrane Permeable-Phenotype (%) [3]: 22% | Population Mitochondria Different-Phenotype (%) [3]: 11% | Population Mitotic Cells (%) [3]: 28% | Population Normal (%) [3]: 85% | Population Pyknosed Nuclei (%) [3]: 23% | Population Tubulin-Different-Phenotype (%) [3]: 56% | Total Cell Count [3]: 125 | Population Apoptotic (%) [4]: 73% | Population Fragmented Nuclei (%) [4]: 45% | Population Healthy Nuclei (%) [4]: 31% | Population Hoechst High Intensity Objects (%) [4]: 9% | Population Membrane Permeable-Phenotype (%) [4]: 28% | Population Mitochondria Different-Phenotype (%) [4]: 38% | Population Mitotic Cells (%) [4]: 26% | Population Normal (%) [4]: 90% | Population Pyknosed Nuclei (%) [4]: 22% | Population Tubulin-Different-Phenotype (%) [4]: 42% | Total Cell Count [4]: 91 | Population Apoptotic (%) [5]: 70% | Population Fragmented Nuclei (%) [5]: 28% | Population Healthy Nuclei (%) [5]: 57% | Population Hoechst High Intensity Objects (%) [5]: 11% | Population Membrane Permeable-Phenotype (%) [5]: 31% | Population Mitochondria Different-Phenotype (%) [5]: 5% | Population Mitotic Cells (%) [5]: 29% | Population Normal (%) [5]: 88% | Population Pyknosed Nuclei (%) [5]: 14% | Population Tubulin-Different-Phenotype (%) [5]: 37% | Total Cell Count [5]: 137 | Population Apoptotic (%) [6]: 0% | Population Fragmented Nuclei (%) [6]: 11% | Population Healthy Nuclei (%) [6]: 83% | Population Hoechst High Intensity Objects (%) [6]: 6% | Population Membrane Permeable-Phenotype (%) [6]: 4% | Population Mitochondria Different-Phenotype (%) [6]: 36% | Population Mitotic Cells (%) [6]: 100% | Population Normal (%) [6]: 93% | Population Pyknosed Nuclei (%) [6]: 4% | Population Tubulin-Different-Phenotype (%) [6]: 14% | Total Cell Count [6]: 70 | Population Apoptotic (%) [7]: 42% | Population Fragmented Nuclei (%) [7]: 23% | Population Healthy Nuclei (%) [7]: 55% | Population Hoechst High Intensity Objects (%) [7]: 15% | Population Membrane Permeable-Phenotype (%) [7]: 12% | Population Mitochondria Different-Phenotype (%) [7]: 16% | Population Mitotic Cells (%) [7]: 57% | Population Normal (%) [7]: 84% | Population Pyknosed Nuclei (%) [7]: 21% | Population Tubulin-Different-Phenotype (%) [7]: 61% | Total Cell Count [7]: 116 | Population Apoptotic (%) [8]: 95% | Population Fragmented Nuclei (%) [8]: 30% | Population Healthy Nuclei (%) [8]: 33% | Population Hoechst High Intensity Objects (%) [8]: 14% | Population Membrane Permeable-Phenotype (%) [8]: 55% | Population Mitochondria Different-Phenotype (%) [8]: 55% | Population Mitotic Cells (%) [8]: 4% | Population Normal (%) [8]: 85% | Population Pyknosed Nuclei (%) [8]: 36% | Population Tubulin-Different-Phenotype (%) [8]: 65% | Total Cell Count [8]: 87 | Population Apoptotic (%) [9]: 62% | Population Fragmented Nuclei (%) [9]: 39% | Population Healthy Nuclei (%) [9]: 46% | Population Hoechst High Intensity Objects (%) [9]: 10% | Population Membrane Permeable-Phenotype (%) [9]: 22% | Population Mitochondria Different-Phenotype (%) [9]: 7% | Population Mitotic Cells (%) [9]: 37% | Population Normal (%) [9]: 89% | Population Pyknosed Nuclei (%) [9]: 13% | Population Tubulin-Different-Phenotype (%) [9]: 40% | Total Cell Count [9]: 129 | Population Apoptotic (%) [10]: 66% | Population Fragmented Nuclei (%) [10]: 30% | Population Healthy Nuclei (%) [10]: 67% | Population Hoechst High Intensity Objects (%) [10]: 4% | Population Membrane Permeable-Phenotype (%) [10]: 24% | Population Mitochondria Different-Phenotype (%) [10]: 5% | Population Mitotic Cells (%) [10]: 33% | Population Normal (%) [10]: 95% | Population Pyknosed Nuclei (%) [10]: 2% | Population Tubulin-Different-Phenotype (%) [10]: 41% | Total Cell Count [10]: 115 | Population Apoptotic (%) [11]: 53% | Population Fragmented Nuclei (%) [11]: 39% | Population Healthy Nuclei (%) [11]: 36% | Population Hoechst High Intensity Objects (%) [11]: 13% | Population Membrane Permeable-Phenotype (%) [11]: 31% | Population Mitochondria Different-Phenotype (%) [11]: 21% | Population Mitotic Cells (%) [11]: 46% | Population Normal (%) [11]: 86% | Population Pyknosed Nuclei (%) [11]: 24% | Population Tubulin-Different-Phenotype (%) [11]: 73% | Total Cell Count [11]: 122 | Population Apoptotic (%) [12]: 50% | Population Fragmented Nuclei (%) [12]: 43% | Population Healthy Nuclei (%) [12]: 44% | Population Hoechst High Intensity Objects (%) [12]: 16% | Population Membrane Permeable-Phenotype (%) [12]: 32% | Population Mitochondria Different-Phenotype (%) [12]: 19% | Population Mitotic Cells (%) [12]: 50% | Population Normal (%) [12]: 83% | Population Pyknosed Nuclei (%) [12]: 11% | Population Tubulin-Different-Phenotype (%) [12]: 48% | Total Cell Count [12]: 83
